Assay results collected from several papers.
Each line is one published result; the experiments were not run side by side.
Target: Aurora kinase B (AURKB, Homo sapiens, UniProt Q96GD4)

| SMILES | effect on | method | concentration | remaining binding |
| --- | --- | --- | --- | --- |
| N[C@H]1CCN(c2nccc(-c3cnn4ncccc34)n2)C1 | binding |  | 1 µM | 77% |
| Cc1c(C(=O)O)cc(-c2ccc(C3CCNCC3)cc2)c2ccc(-c3ccc(C(F)(F)F)cc3)cc12 | cell-free assay | competition with immobilised ligand | 1 µM | 100% |
| O=C(NCC1CCOCC1)c1n[nH]cc1NC(=O)c1c(F)cccc1F | binding | competition with immobilised ligand | 1 µM | 78% |
| COc1cnc(Nc2cccc(S(N)(=O)=O)c2)nc1N1CCN(c2ccccc2)CC1 | binding | competition with immobilised ligand | 1 µM | 89% |
| C[C@@H](c1ccc(-n2cnc3c(N)ncnc32)cc1)N1CCc2nn(C)c(Cc3ccccc3)c2C1=O | binding | competition with immobilised ligand | 0.1 µM | 65% |
| CN(c1nccc(-c2cnn3ncccc23)n1)C1CC1 | binding |  | 1 µM | 100% |
| O=C(c1ccc(Nc2ncc(Cl)c(-c3cc4ccccc4s3)n2)cc1)N1CCC(N2CCCC2)CC1 | binding | competition with immobilised ligand | 1 µM | 17% |
| C[C@@H]1CN(c2cc(-c3n[nH]c4ccc(OC5(C)CC5)cc34)ncn2)C[C@H](C)O1 | cell-free assay | competition with immobilised ligand | 0.1 µM | 73% |
| FC(F)(F)Oc1cccc(-c2cnc3ccc(-c4ccncc4)nn23)c1 | cell-free assay | competition with immobilised ligand | 5 µM | 73% |
| CN(c1ccnc(CNc2nc(Nc3ccc4c(c3)CC(=O)N4)ncc2C(F)(F)F)n1)S(C)(=O)=O | cell-free assay | competition with immobilised ligand | 1 µM | 9.9% |
| C[C@H]1CCN(c2nccc(-c3cnn4ncccc34)n2)C1 | binding |  | 1 µM | 70% |
| COc1cnc(Nc2cccc(S(N)(=O)=O)c2)nc1N1CCN(c2ccccc2)C(=O)C1 | binding | competition with immobilised ligand | 1 µM | 63% |
| O=C1CCc2cc(Nc3cc(OC4CCOCC4)c([N+](=O)[O-])cc3Cl)ccc2N1 | cell-free assay | competition with immobilised ligand | 1 µM | 86% |
| CN(CCCC(F)(F)F)c1nccc(-c2cnn3ncccc23)n1 | binding |  | 1 µM | 98% |
| COc1cc(C(=O)N2CCC(N3CCN(C)CC3)CC2)ccc1Nc1ncc2c(n1)N(C)c1ccccc1C(=O)N2C | binding | competition with immobilised ligand | 10 µM | 38% |
| CSc1cccnc1N1CCN(Cc2nc3ccccc3[nH]2)CC1 | cell-free assay | competition with immobilised ligand | 1 µM | 67% |
| O=C(NCCCN1CCOCC1)c1ccc(Nc2nccc(-c3cc4ccccc4s3)n2)cc1 | binding | competition with immobilised ligand | 1 µM | 48% |
| CN(C)c1nccc(-c2cnc3ncccn23)n1 | binding |  | 1 µM | 76% |
| CC(C)(C)c1ccc(-c2nc(CBr)nn2-c2cccc(O)c2)cc1 | cell-free assay | competition with immobilised ligand | 10 µM | 69% |
| CC(=O)N1CCC(c2ccc(C(=O)NC3=NCCN3)cc2C(F)(F)F)CC1 | cell-free assay | competition with immobilised ligand | 1 µM | 100% |
| C[C@@H]1CN(c2ccc3ncc(-c4ccc5[nH]nc(C6CC6)c5c4)n3n2)C[C@H](C)O1 | binding | competition with immobilised ligand | 50 nM | 100% |
| Cc1cnc(Nc2ccc(C(=O)N3CCC(N4CCCC4)CC3)cc2)nc1-c1cc2ccccc2s1 | binding | competition with immobilised ligand | 1 µM | 6.8% |
| CCC(=O)N[C@H]1CC[C@@H](C(=O)N(C)c2ccc(-c3nc4ccccc4o3)cc2)C1 | cell-free assay | competition with immobilised ligand | 1 µM | 83% |
